Source: PubChem BioAssay
A selection: hits, their analogues and other compounds. The true share with any hit is near 4.7%.
MrgX1 agonist – activates human MrgX1 receptor signaling; Q96LB2; 310,000 tested, 0.44% active; B-score at 10 µM; MrgX1-HEK293 cells, Fluo-4 calcium fluorescence, agonist mode; hits give high values;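 active = calcium response B-score plate-corrected fluorescence ratio at least 3 library SD, with starting fluorescence B-score inside 5 SD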
Target sequence (Q96LB2 whole entry, looked up): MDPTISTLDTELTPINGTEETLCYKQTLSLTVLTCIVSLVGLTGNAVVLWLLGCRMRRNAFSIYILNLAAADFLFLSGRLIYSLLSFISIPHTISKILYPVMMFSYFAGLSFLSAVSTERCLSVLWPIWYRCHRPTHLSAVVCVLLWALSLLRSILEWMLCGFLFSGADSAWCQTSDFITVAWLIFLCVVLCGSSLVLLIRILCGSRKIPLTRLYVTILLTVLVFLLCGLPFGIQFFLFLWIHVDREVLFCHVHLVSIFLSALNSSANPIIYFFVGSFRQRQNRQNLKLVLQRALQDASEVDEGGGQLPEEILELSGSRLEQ
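Material: MrgX1-expressing HEK293 cells / Dosing: compound as first of three additions / Incubation: overnight seeding, then 1 h dark dye loading / Signal: Fluo-4 NW calcium fluorescence / Evaluation: B-scored fluorescence response ratio / Benchmarks: positive and negative control wells on each plate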
RGS4 act – RGS4 potentiation or activation | AID 463111 | B-score at 10 µM | 310,000 tested, 0.92% active | HEK293 M3R/inducible RGS4, carbachol calcium flux Fluo4; hits give low values;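 active = B-score of the integrated calcium signal more than 4 SD below the library mean, with starting fluorescence not abnormally high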;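 also: negative B-score means reduced calcium response which marks RGS4 activation or potentiation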
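test system = HEK293 cells with stable M3R and inducible RGS4 | schedule = recording 10 s baseline at 1 Hz, 100 s post-agonist | technique = Fluo4-AM (2 µM) calcium-flux fluorescence, kinetic read | measure = Agonist-evoked peak-minus-minimum fluorescence over baseline, integrated ratio, B score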
MrgX1 PAM – human MrgX1 positive allosteric modulation, primary screen; B-score at 10 µM; MrgX1-HEK293, Fluo-4 calcium flux, FDSS; hits give high values; 310,000 tested, 0.63% active;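 active = plate-corrected calcium response at least 3 library SD above typical, normal starting fluorescence, not activating the receptor alone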;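 also: compound read alongside a low EC10 to EC30 dose of BAM8-22 agonist; peak minus trough fluorescence over baseline measured at the second addition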
RGS4 block – inhibitors of human RGS4. 310,000 tested, 0.45% active. P49798. HEK293 M3R/RGS4 inducible, Fluo-4 calcium flux; hits give high values; triggered by carbachol at its EC20. B-score at 10 µM;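 active = B-score, a plate-corrected calcium signal, over three deviations above library mean, with baseline fluorescence within five deviations of library mean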;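 also: RGS4 expression induced by doxycycline in cells with stable M3 receptor; B-score is computed from the integrated fluorescence ratio over baseline after carbachol; higher B-score means a larger calcium signal and so more RGS4 inhibition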
Target sequence (P49798 whole entry, looked up): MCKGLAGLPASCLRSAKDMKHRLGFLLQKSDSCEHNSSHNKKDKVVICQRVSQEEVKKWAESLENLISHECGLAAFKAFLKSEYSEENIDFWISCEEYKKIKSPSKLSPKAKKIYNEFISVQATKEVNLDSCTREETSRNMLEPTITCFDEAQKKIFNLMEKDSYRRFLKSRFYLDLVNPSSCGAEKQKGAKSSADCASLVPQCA
KCC2 mod – KCC2 (human) Cl- transport modulation; Q9H2X9; KCC2 cells, thallium flux FluoZin-2 fluorescence; B-score of Tl+ flux slope (higher = more flux/activation; lower = inhibition) at 10 µM; 190,000 tested, 2.2% active; AID 1456;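 active = thallium flux slope and its plate-corrected score both differing from the plate sample mean at a set confidence after two filtering rounds, in either direction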;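 also: slope of fluorescence scaled to starting intensity during 10 to 20 s after thallium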
MrgX1 antag – human MrgX1 receptor antagonism, primary screen; 310,000 tested, 1.3% active; MRGX1-HEK293 calcium flux, Fluo-4, BAM8-22 antagonism; hits give low values; Q96LB2; AID 588676; B-score at 10 µM;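 active = calcium-response B-score plate-corrected more than 3 library SD below zero, starting fluorescence within 5 deviations, no agonist response on first addition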;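 also: peak minus trough fluorescence over baseline after final BAM8-22 challenge near maximal dose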
KCC2 sec1 – KCC2 (human) modulation, secondary assay; shares compounds with KCC2 mod; HEK293-KCC2, thallium flux, FluoZin2 fluorescence; hits give high values; normalised thallium flux (F/F0 slope) at 10 µM; 3,700 tested, 15% active; AID 1713;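 active = thallium flux slope above the same plate's solvent-only control mean plus 3 SD; inconclusive = the two replicate wells disagree; inactive = no significant difference from solvent-only control wells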
KCC2 bumet counter – thallium flux despite bumetanide block in KCC2 cells, secondary assay 3 | normalized thallium flux at 10 µM | HEK293-KCC2 + bumetanide/ouabain, thallium flux FluoZin2; hits give high values | AID 1714 | 3,700 tested, 49% active | shares compounds with KCC2 mod;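 active = thallium entry rate above the same plate's blocked-transporter control wells by more than 3 SD; inconclusive = the two repeat wells disagree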;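 also: raw slope of fluorescence over initial fluorescence between 10 and 20 s after thallium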
KCC2 secondary2 – confirmation of human KCC2 transport modulators | shares compounds with KCC2 mod | HEK293-KCC2, thallium flux FluoZin2 fluorescence; actives lie on both sides; F/F0 rise rate, 10–20 s post-thallium | normalized thallium flux at 10 µM | 3,700 tested, 23% active;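 active = thallium flux slope more than 3 SD above or below the plate's solvent-only control mean, mostly below; inconclusive = the two repeat wells disagreed; inactive = no significant shift from solvent-only controls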;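 also: raw slope with 0.1% DMSO as baseline and bumetanide as block control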
HEK counter1 – counter-screen for KCC2 modulators: effect in parental HEK293 cells | shares compounds with KCC2 mod | thallium flux FluoZin2, ouabain; baseline-ratio fluorescence slope, 10–20 s after thallium | thallium flux rate (normalised fluorescence) at 10 µM | 3,700 tested, 46% active;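 active = thallium flux rate significantly above the same plate's solvent-only control wells, beyond their mean plus 3 SD; inconclusive = the two replicate wells gave conflicting results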
KCC2 ouabain – KCC2 (human) modulation, ouabain retest | raw Tl+ flux slope (below DMSO = inhibition, above = activation) at 10 µM | HEK293-KCC2, thallium flux FluoZin2 fluorescence; bidirectional: low = inhibitor, high = activator | shares compounds with KCC2 mod | 3,700 tested, 48% active;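 active = thallium flux slope beyond 3 SD from same-plate DMSO control mean in most replicates, usually higher, sometimes lower; inconclusive = repeat tests gave conflicting results; inactive = no significant difference from controls in most replicates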;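 also: slope of initial-normalized fluorescence between seconds 10 and 20 after thallium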
HEK293 Tl flux2 – parental HEK flux effect, counter-screen 2; 3,700 tested, 33% active; AID 1718; thallium flux slope at 10 µM; shares compounds with KCC2 mod; HEK293 parental, thallium flux FluoZin-2 fluorescence slope;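 active = thallium flux slope above the same plate's solvent-control mean plus 3 SD in both duplicate wells; inconclusive = duplicate wells that disagreed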;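 also: run without ouabain in cells lacking the KCC2 cotransporter; slope of fluorescence scaled to its starting value between 10 and 20 s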
Active calls of the source: *.

Cc1ccc(/C=N/NC(=O)c2cccc(S(=O)(=O)Nc3cccc(Cl)c3)c2)o1 was read as MrgX1 agonist inactive, RGS4 act inactive, MrgX1 PAM inactive, RGS4 block inactive, KCC2 mod 0.33 and MrgX1 antag inactive.
`CC1Oc2ccccc2N(CC(=O)N(Cc2ccccc2)Cc2ccccn2)C1=O` (configuration not stated) gave MrgX1 agonist inactive, RGS4 act inactive, MrgX1 PAM inactive, RGS4 block inactive, KCC2 mod -0.4 and MrgX1 antag inactive.
Screening CC(C)(CNC(=O)c1cccc(S(=O)(=O)Nc2ccc(Br)cc2)c1)N1CCOCC1 returned MrgX1 agonist inactive, RGS4 act inactive, MrgX1 PAM inactive, RGS4 block inactive and MrgX1 antag inactive.
CC(=O)OCC1OC(OC(C)=O)C(NC(=O)Cc2ccccc2)C(OC(C)=O)C1OC(C)=O (configuration not stated) was read as MrgX1 agonist inactive, RGS4 act inactive, MrgX1 PAM inactive, RGS4 block inactive, KCC2 mod -0.55 and MrgX1 antag inactive.
`COc1ccc(Cl)c(NC(=O)C/C(C)=N/NC(=O)CCc2ccccc2)c1` gave MrgX1 agonist inactive, RGS4 act inactive, MrgX1 PAM inactive, RGS4 block inactive and MrgX1 antag inactive.
O=C(O)c1ccc(N2CCS(=O)(=O)CC2)cc1 was read as MrgX1 agonist inactive, RGS4 act inactive, MrgX1 PAM inactive, RGS4 block inactive, KCC2 mod 0.27 and MrgX1 antag inactive.
For O=C(NC(=S)Nc1cc(Cl)ccc1O)c1cccc(Br)c1 the results were MrgX1 agonist inactive, RGS4 act inactive, MrgX1 PAM inactive, RGS4 block inactive, KCC2 mod 6.5*, MrgX1 antag inactive, KCC2 sec1 0.0078, KCC2 bumet counter 0.031*, KCC2 secondary2 0.036, HEK counter1 0.014*, KCC2 ouabain 0.027* and HEK293 Tl flux2 0.018*.
For CCCCCCCNC(=O)CN1N=C(c2ccc(C)cc2)CCC1=O the results were MrgX1 agonist inactive, RGS4 act inactive, MrgX1 PAM inactive, RGS4 block inactive and MrgX1 antag inactive.
Screening COc1ccccc1C(CNC(=O)c1cccc(S(=O)(=O)Nc2ccc(C)cc2)c1)N1CCCC1 (configuration not stated) returned MrgX1 agonist inactive, RGS4 act inactive, MrgX1 PAM inactive, RGS4 block inactive and MrgX1 antag inactive.
Oc1cc2ccccc2cc1-c1n[nH]c(=S)n1Cc1ccco1 was read as MrgX1 agonist inactive, RGS4 act inactive, MrgX1 PAM inactive, RGS4 block inactive, KCC2 mod 8.9*, MrgX1 antag inactive, KCC2 sec1 0.0092, KCC2 bumet counter 0.023*, KCC2 secondary2 0.03, HEK counter1 0.013*, KCC2 ouabain inconclusive and HEK293 Tl flux2 0.0098.
